Experimental data taken from ChEMBL document CHEMBL4145618, “Constraining Endomorphin-1 by β,α-Hybrid Dipeptide/Heterocycle Scaffolds: Identification of a Novel κ-Opioid Receptor Selective Partial Agonist” (J Med Chem, 2018).
Active and inactive are the calls of the source.

Columns and labels:
Mu-type opioid receptor [1] = biological target: T1, Mu-type opioid receptor (Homo sapiens, UniProt P35372); assay: Displacement of [3H]DAMGO from human mu opioid receptor expressed in HEK293 cell membranes after 2 hrs by liquid scintillation spectrometry
T1 sequence (P35372 whole entry): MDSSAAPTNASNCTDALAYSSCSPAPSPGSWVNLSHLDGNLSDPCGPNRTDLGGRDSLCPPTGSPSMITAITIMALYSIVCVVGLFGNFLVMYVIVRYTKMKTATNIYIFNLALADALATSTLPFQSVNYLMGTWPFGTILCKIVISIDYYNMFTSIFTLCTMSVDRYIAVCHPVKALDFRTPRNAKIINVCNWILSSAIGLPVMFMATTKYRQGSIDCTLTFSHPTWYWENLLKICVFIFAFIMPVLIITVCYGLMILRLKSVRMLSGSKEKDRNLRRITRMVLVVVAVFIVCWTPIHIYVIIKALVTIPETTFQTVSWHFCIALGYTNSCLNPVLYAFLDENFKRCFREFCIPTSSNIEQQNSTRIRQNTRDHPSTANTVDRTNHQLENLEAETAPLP
Summary of the method: (§1)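 Membranes from HEK-293 cells stably expressing human opioid receptors. Radioligands: [3H]DAMGO for MOR, [3H]diprenorphine for DOR, [3H]U69,593 for KOR. Competitor range 10^-12–10^-4 M, 120 min at 25°C, Tris-HCl buffer with 0.3% BSA. Unlabelled ligands defined nonspecific binding. Bound label collected on 0.3% polyethylenimine-presoaked filters and counted by liquid scintillation. Ki from IC50 via Cheng-Prusoff.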

[2] = biological target: Delta-type opioid receptor (Homo sapiens, UniProt P41143); assay: Displacement of [3H]diprenorphine from human delta opioid receptor expressed in HEK293 cell membranes after 2 hrs by liquid scintillation spectrometry
Chain of Delta-type opioid receptor (P41143 whole entry): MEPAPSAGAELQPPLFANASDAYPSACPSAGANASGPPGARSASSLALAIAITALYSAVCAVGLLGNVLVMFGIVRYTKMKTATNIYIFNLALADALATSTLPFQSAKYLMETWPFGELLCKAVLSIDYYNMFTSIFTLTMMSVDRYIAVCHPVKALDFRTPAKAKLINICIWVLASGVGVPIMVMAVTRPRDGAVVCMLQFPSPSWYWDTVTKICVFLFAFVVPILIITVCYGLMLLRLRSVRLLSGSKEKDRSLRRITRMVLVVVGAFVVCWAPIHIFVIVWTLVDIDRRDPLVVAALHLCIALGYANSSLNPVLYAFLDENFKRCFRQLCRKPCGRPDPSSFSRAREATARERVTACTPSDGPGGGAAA

[3] = biological target: T2, Kappa-type opioid receptor (Homo sapiens, UniProt P41145); assay: Displacement of [3H]U69,593 from human kappa opioid receptor expressed in HEK293 cell membranes after 2 hrs by liquid scintillation spectrometry; summary of the method: as §1
T2 sequence (P41145 whole entry): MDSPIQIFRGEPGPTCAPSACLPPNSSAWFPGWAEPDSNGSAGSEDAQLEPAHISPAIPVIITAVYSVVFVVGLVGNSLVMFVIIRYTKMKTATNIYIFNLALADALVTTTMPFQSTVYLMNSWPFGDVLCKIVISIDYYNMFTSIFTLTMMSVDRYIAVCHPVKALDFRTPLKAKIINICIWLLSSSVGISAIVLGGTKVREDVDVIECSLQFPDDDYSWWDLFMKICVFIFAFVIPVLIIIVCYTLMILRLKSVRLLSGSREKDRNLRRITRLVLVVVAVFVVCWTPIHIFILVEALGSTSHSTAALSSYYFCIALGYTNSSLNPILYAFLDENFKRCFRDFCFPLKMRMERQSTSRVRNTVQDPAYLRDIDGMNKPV

Mu-type opioid receptor [4] = biological target: T1, Mu-type opioid receptor; assay: Agonist activity at human mu opioid receptor expressed in HEK293 assessed as inhibition forskolin-induced cAMP accumulation at 0.00001 to 100 uM after 15 mins by EIA relative to control; type: functional, cell-based
Summary of the method: (§2)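 Whole HEK-293 cells stably expressing human KOR or MOR, in serum-free medium with 0.5 mM IBMX. Cells exposed 15 min at 37°C to 10 µM forskolin, with or without test agent. KOR co-treatment run: U50,488 1 pM–100 µM with or without 1 µM test agent. cAMP measured by enzyme immunoassay.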

Mus musculus [5] = assay: Antinociceptive activity in CD1 mouse assessed as increase in latency to response at 20 mg/kg, ip measured at 15 mins post dose by tail immersion test relative to control; type: functional
Summary of the method: (§3)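 Mouse warm-water tail immersion at 52 ± 0.5 °C. Control withdrawal latency recorded before dosing; only mice responding within 5 s were used. Vehicle or compound given ip at 10 or 20 mg/kg. Where stated, norBNI 10 mg/kg given 30 min before compound. Test latency taken with 10 s cutoff. MPE% = 100 × (TL − CL)/(10 − CL); n = 6.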

[6] = biological target: T2, Kappa-type opioid receptor; assay: Agonist activity at human kappa opioid receptor expressed in HEK293 assessed as inhibition forskolin-induced cAMP accumulation at 1 uM after 15 mins in presence of U50,488 by EIA; type: functional, cell-based; summary of the method: as §2
[7] = Drug metabolism in mouse serum assessed as compound hydrolysis after 1 hr by RP-HPLC analysis; type: ADME, cell-free; settings: read-out: Drug metabolism
Summary of the method: (§4)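 Peptides incubated in mouse serum at 37°C for up to 4 h and sampled over time. Enzymatic activity stopped with cold acetonitrile, then centrifuged. Intact peptide in the supernatant quantified by reversed-phase HPLC, with ESI-MS analysis.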

Mus musculus [8] = assay: Antinociceptive activity in CD1 mouse assessed as increase in latency to response at 20 mg/kg, ip measured at 30 mins post dose by tail immersion test relative to control; type: functional; summary of the method: as §3
[9] = biological target: T2, Kappa-type opioid receptor; assay: Agonist activity at human kappa opioid receptor expressed in HEK293 assessed as inhibition forskolin-induced cAMP accumulation at 0.00001 to 100 uM after 15 mins by cAMP EIA relative to control; type: functional, cell-based; summary of the method: as §2
Mus musculus [10] = assay: Antinociceptive activity in CD1 mouse assessed as increase in latency to response at 10 mg/kg, ip measured at 15 mins post dose by tail immersion test; type: functional, organism-based; summary of the method: as §3
Mus musculus [11] = assay: Antinociceptive activity in CD1 mouse assessed as increase in latency to response at 20 mg/kg, ip measured at 15 mins post dose in presence of KOR antagonist nor-BNI by tail immersion test; type: functional, organism-based; summary of the method: as §3
[12] = biological target: T2, Kappa-type opioid receptor; assay: Agonist activity at human kappa opioid receptor expressed in HEK293 assessed as inhibition forskolin-induced cAMP accumulation after 15 mins by EIA; type: functional, cell-based; summary of the method: as §2
[13] = Drug metabolism in mouse serum assessed as compound hydrolysis after 4 hrs by RP-HPLC analysis; type: ADME, cell-free; settings: read-out: Drug metabolism; summary of the method: as §4
Mu-type opioid receptor [14] = biological target: T1, Mu-type opioid receptor; assay: Agonist activity at human mu opioid receptor expressed in HEK293 assessed as inhibition forskolin-induced cAMP accumulation after 15 mins by EIA; type: functional, cell-based; summary of the method: as §2

**Q.** Which Ki (Mu-type opioid receptor [1]) does the source give for `NC(=O)[C@H](Cc1ccccc1)NC(=O)[C@@H](Cc1c[nH]c2ccccc12)N1C(=O)O[C@@H](CNC(=O)[C@@H](N)Cc2ccc(O)cc2)C1=O` here?
**A.** > 100 µM

**Q.** And the Ki [2]?
**A.** > 100 µM

**Q.** And the Ki [3]?
**A.** > 100 µM

**Q.** Which Emax (Mu-type opioid receptor [4]) does the source give for `N[C@@H](Cc1ccc(O)cc1)C(=O)N1CCC[C@H]1C(=O)N[C@@H](Cc1c[nH]c2ccccc12)C(=O)N[C@@H](Cc1ccccc1)C(=O)O` here?
**A.** 53%

**Q.** Which Ki (Mu-type opioid receptor [1]) does the source give for `NC(=O)[C@H](Cc1ccccc1)NC(=O)[C@H](Cc1c[nH]c2ccccc12)N1C(=O)O[C@@H](CNC(=O)[C@@H](N)Cc2ccc(O)cc2)C1=O` here?
**A.** > 100 µM

**Q.** What about the MPE (Mus musculus [5]) of the same molecule?
**A.** 60%

**Q.** What about the inhibition [6] of the same molecule?
**A.** 40%

**Q.** And the metabolised at 1 h [7]?
**A.** < 5%

**Q.** And the Ki [2]?
**A.** > 100 µM

**Q.** What about the MPE (Mus musculus [8]) of the same molecule?
**A.** 42%

**Q.** What about the Emax [9] of the same molecule?
**A.** 40%

**Q.** What about the Activity (Mus musculus [10]) of the same molecule?
**A.** Active

**Q.** What about the Ki [3] of the same molecule?
**A.** 0.0098 µM

**Q.** And the Activity (Mus musculus [11])?
**A.** inactive

**Q.** And the IC50 [12]?
**A.** 0.00022 µM

**Q.** With `NC(=O)[C@H](Cc1ccccc1)NC(=O)[C@@H](Cc1c[nH]c2ccccc12)N1C(=O)O[C@H](CNC(=O)[C@@H](N)Cc2ccc(O)cc2)C1=O` as the molecule, how does the Ki (Mu-type opioid receptor [1]) read?
**A.** 0.24 µM

**Q.** And the Ki [2]?
**A.** > 100 µM

**Q.** What about the Emax (Mu-type opioid receptor [4]) of the same molecule?
**A.** 50%

**Q.** And the metabolised at 4 h [13]?
**A.** < 10%

**Q.** And the IC50 (Mu-type opioid receptor [14])?
**A.** 0.016 nM

**Q.** And the Ki [3]?
**A.** > 100 µM

**Q.** What does the source list for `NC(=O)[C@H](Cc1ccccc1)NC(=O)[C@H](Cc1c[nH]c2ccccc12)N1C(=O)O[C@H](CNC(=O)[C@@H](N)Cc2ccc(O)cc2)C1=O`?
**A.** Ki (Mu-type opioid receptor [1]): > 100 µM; Ki [2]: > 100 µM; Ki [3]: > 100 µM
